Assay results taken from ChEMBL document CHEMBL2157949 (J Med Chem, 2012).

Tests used:
R2 [1] = assay: Growth inhibition of Chinese hamster R2 cells deficient in reduced folate carrier and human folate receptor alpha incubated for 96 hrs by CellTiter-blue cell viability assay; format: cell-based, Cricetulus griseus; conditions: R2, 96 h
R2 [2] = assay: Growth inhibition of Chinese hamster R2 cells expressing human PCFT incubated for 96 hrs by CellTiter-blue cell viability assay; format: functional, cell-based, Cricetulus griseus; conditions: R2, 96 h
In short: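 R2/hPCFT4 CHO cells maintained beforehand in folate-free RPMI 1640 with dialyzed FBS, 25 nM LCV and G418. Assay: ~2500–5000 cells/well in folate-free RPMI 1640 (pH 7.2) with 25 nM LCV, 10% dialyzed FBS, antibiotics and L-glutamine, over a range of drug concentrations.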

KB [3] = assay: Growth inhibition of human KB cells endogenously expressing RFC/FRalpha/PCFT incubated for 96 hrs by CellTiter-blue cell viability assay; format: functional, cell-based
KB [4] = assay: Growth inhibition of human KB cells endogenously expressing RFC/FRalpha/PCFT in presence of folic acid incubated for 96 hrs by CellTiter-blue cell viability assay; format: functional, cell-based
R2 [5] = assay: Growth inhibition of Chinese hamster R2 cells expressing empty vector control incubated for 96 hrs by CellTiter-blue cell viability assay; conditions: Cricetulus griseus, R2, 96 h
[6] = Growth inhibition of Chinese hamster RT16 cells expressing human folate receptor alpha incubated for 96 hrs in presence of folic acid by CellTiter-blue cell viability assay; format: functional, cell-based; conditions: Cricetulus griseus, RT16, 96 h
[7] = Growth inhibition of Chinese hamster RT16 cells expressing human folate receptor alpha incubated for 96 hrs by CellTiter-blue cell viability assay; format: functional, cell-based; conditions: Cricetulus griseus, RT16, 96 h
[8] = Growth inhibition of Chinese hamster PC43-10 cells expressing reduced folate carrier incubated for 96 hrs by CellTiter-blue cell viability assay; format: functional, cell-based; conditions: Cricetulus griseus, PC43-10, 96 h
IGROV-1 [9] = assay: Growth inhibition of human IGROV1 cells endogenously expressing RFC/FRalpha/PCFT in presence of folic acid incubated for 96 hrs by CellTiter-blue cell viability assay; format: functional, cell-based; conditions: IGROV-1, 96 h
IGROV-1 [10] = assay: Growth inhibition of human IGROV1 cells endogenously expressing RFC/FRalpha/PCFT incubated for 96 hrs by CellTiter-blue cell viability assay; format: functional, cell-based; conditions: IGROV-1, 96 h
KB [11] = assay: Inhibition of colony formation of human KB cells endogenously expressing RFC/FRalpha/PCFT incubated for 14 days by methylene blue staining based clonogenicty assay; format: functional, cell-based; conditions: 336 h
[12] = target: T1, Trifunctional purine biosynthetic protein adenosine-3 (Homo sapiens, UniProt P22102); assay: Inhibition of GARFTase in human IGROV1 cells assessed as reduction in [14C]glycine incorporation into [14C]formyl GAR incubated for 15 hrs in complete folate free RPMI medium in presence of 2 nM leucovorin; format: cell-based, IGROV-1
T1 sequence (P22102 whole entry): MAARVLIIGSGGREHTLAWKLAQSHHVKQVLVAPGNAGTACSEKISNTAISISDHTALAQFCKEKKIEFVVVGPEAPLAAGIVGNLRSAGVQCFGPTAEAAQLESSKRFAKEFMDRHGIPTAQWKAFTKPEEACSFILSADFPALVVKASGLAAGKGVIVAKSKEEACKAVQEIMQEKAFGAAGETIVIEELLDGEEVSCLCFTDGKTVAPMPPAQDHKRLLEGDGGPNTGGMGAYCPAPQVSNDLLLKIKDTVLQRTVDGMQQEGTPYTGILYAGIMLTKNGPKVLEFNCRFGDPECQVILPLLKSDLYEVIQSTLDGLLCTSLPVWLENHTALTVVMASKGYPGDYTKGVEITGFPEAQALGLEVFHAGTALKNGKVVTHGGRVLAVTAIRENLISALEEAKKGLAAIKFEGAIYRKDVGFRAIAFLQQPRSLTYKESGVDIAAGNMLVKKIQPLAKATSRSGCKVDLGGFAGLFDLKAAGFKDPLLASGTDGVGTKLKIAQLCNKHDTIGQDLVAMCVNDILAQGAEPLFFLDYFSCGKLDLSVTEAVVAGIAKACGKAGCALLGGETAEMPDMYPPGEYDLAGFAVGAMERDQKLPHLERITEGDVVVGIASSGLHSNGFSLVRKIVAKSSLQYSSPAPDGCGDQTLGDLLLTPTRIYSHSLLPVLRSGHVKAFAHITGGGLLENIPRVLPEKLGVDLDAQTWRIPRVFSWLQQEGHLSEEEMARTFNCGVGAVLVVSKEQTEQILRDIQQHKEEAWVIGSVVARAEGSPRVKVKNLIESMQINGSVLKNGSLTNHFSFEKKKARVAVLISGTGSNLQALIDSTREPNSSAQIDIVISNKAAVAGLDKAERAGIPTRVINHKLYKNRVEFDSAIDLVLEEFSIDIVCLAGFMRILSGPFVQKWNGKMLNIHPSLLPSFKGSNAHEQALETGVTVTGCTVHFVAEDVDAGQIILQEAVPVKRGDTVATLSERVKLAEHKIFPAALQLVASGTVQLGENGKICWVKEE

[13] = target: Folate receptor alpha (Homo sapiens) (UniProt P15328); format: cell-based; conditions: CHO
KB [14] = assay: Growth inhibition of human KB cells endogenously expressing RFC/FRalpha/PCFT in presence of 50 nM leucovorin incubated for 96 hrs by CellTiter-blue cell viability assay; format: functional, cell-based
In short: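 KB cells in complete folate-free RPMI 1640 with 10% dialyzed FBS and LCV at 50 nM (versus the standard 2 nM), exposed to a range of antifolate concentrations for up to 96 h. Cell density read by CellTiter-blue fluorescence and normalized to drug-free cells. Representative data from experiments run in duplicate.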

Chain of Folate receptor alpha (Homo sapiens) (P15328 25-234 limits assumed): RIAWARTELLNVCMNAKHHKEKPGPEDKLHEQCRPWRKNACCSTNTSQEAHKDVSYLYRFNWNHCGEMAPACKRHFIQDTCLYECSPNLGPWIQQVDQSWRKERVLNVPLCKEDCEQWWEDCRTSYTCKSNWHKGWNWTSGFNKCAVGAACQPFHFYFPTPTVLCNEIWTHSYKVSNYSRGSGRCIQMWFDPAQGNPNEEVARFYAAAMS

SMILES | IC50 (R2 [1]) | IC50 (R2 [2]) | IC50 (KB [3]) | IC50 (KB [4]) | IC50 (R2 [5]) | IC50 [6] | IC50 [7] | IC50 [8] | IC50 (IGROV-1 [9]) | IC50 (IGROV-1 [10]) | IC50 (KB [11]) | IC50 [12] | relative binding affinity (RBA) [13] | IC50 (KB [14])
Nc1nc2[nH]c(CCC#Cc3sccc3C(=O)N[C@@H](CCC(=O)O)C(=O)O)cc2c(=O)[nH]1 | > 1000 nM | > 1000 nM | > 1000 nM | > 1000 nM | > 1000 nM | > 1000 nM | > 1000 nM | > 1000 nM |  |  |  |  |  | 
Nc1nc2[nH]c(CCC#Cc3cc(C(=O)N[C@@H](CCC(=O)O)C(=O)O)cs3)cc2c(=O)[nH]1 | > 1000 nM | > 1000 nM | > 1000 nM | > 1000 nM | > 1000 nM | > 1000 nM | 8.26 nM | > 1000 nM | > 1000 nM | > 1000 nM |  |  |  | 
Nc1nc2[nH]c(CCC#Cc3ccc(C(=O)N[C@@H](CCC(=O)O)C(=O)O)s3)cc2c(=O)[nH]1 | > 1000 nM | > 1000 nM | > 1000 nM | > 1000 nM | > 1000 nM | > 1000 nM | 12.1 nM | > 1000 nM | > 1000 nM | > 1000 nM |  |  |  | 
Nc1nc2[nH]c(CCCCc3cscc3C(=O)N[C@@H](CCC(=O)O)C(=O)O)cc2c(=O)[nH]1 | > 1000 nM | > 1000 nM | 35.3 nM | > 1000 nM | > 1000 nM | > 1000 nM | 147 nM | > 1000 nM | > 1000 nM | 103 nM |  |  |  | 
Nc1nc2[nH]c(CCCCc3ccsc3C(=O)N[C@@H](CCC(=O)O)C(=O)O)cc2c(=O)[nH]1 | > 1000 nM | > 1000 nM | 267 nM | > 1000 nM | > 1000 nM | > 1000 nM | > 1000 nM | > 1000 nM |  |  |  |  |  | 
Nc1nc2[nH]c(CCCCc3ccc(C(=O)N[C@@H](CCC(=O)O)C(=O)O)s3)cc2c(=O)[nH]1 | > 1000 nM |  |  | > 1000 nM | > 1000 nM | > 1000 nM |  | > 1000 nM | > 1000 nM |  | 0.2 nM | 3.46 nM | > 1 | 2.2 nM
